{"data": "Results of several laboratories", "cell line": "Vero", "effect on": "cell growth or viability", "note": "Protocols differ between the studies behind these lines."}
{"SMILES": "O=C1[C@H](CC[C@H](O)c2ccc(F)cc2)[C@@H](c2ccc(O)cc2)N1c1ccc(F)cc1", "technique": "MTT", "time": "72 h", "IC50": "36.5 µg/mL"}
{"SMILES": "C/C(=N/NC(=O)c1cn(-c2ccccc2)nc1-c1ccc(Cl)cc1)c1c(O)cc(C)oc1=O", "technique": "MTT", "time": "48 h", "IC50": "102 µM"}
{"SMILES": "NC1=NC(=NS(=O)(=O)c2ccc(N)cc2)NC(=O)C1N=Nc1ccccc1C(=O)O (stereo not shown)", "technique": "MTT", "time": "72 h", "IC50": "57.4 µM"}
{"SMILES": "COc1cccc2c1C(=O)c1c(O)c3c(c(O)c1C2=O)C[C@@](O)(C(=O)CO)C[C@@H]3O[C@H]1C[C@H](N)[C@H](O)[C@H](C)O1", "technique": "MTT", "time": "72 h", "IC50": "2.1 µM"}
{"SMILES": "C[C@@H]1C[C@H]2[C@@H]3CCC4=CC(=O)C=C[C@]4(C)[C@@]3(F)[C@@H](O)C[C@]2(C)[C@@]1(O)C(=O)CO", "technique": "MTT", "time": "48 h", "IC50": "80.1 µM"}
{"SMILES": "O=C1C[C@@H](c2ccccc2)Oc2c(Cc3ccccc3O)c(O)c(Cc3ccccc3O)c(O)c21", "technique": "MTT", "time": "72 h", "IC50": "48.7 µM"}
{"SMILES": "CO[C@H]1[C@H](O[C@H]([C@H]2O[C@@H](n3ccc(=O)[nH]c3=O)[C@H](O)[C@@H]2O)[C@H](NCCCNC(=O)[C@@H](NC(=O)[C@@H](NC(=O)N[C@H](C(=O)O)C(C)C)[C@@H]2CCN=C(N)N2)[C@@H](O)C(C)C)C(=O)O)O[C@H](CN)[C@H]1O", "technique": "WST-1", "IC50": "> 35 µM"}
{"SMILES": "NC1=NN(C(=O)C=Cc2ccccc2)C(=O)C1N=Nc1ccccc1C(=O)O (stereo not shown)", "technique": "MTT", "time": "72 h", "IC50": "59.7 µM"}
{"SMILES": "CO[C@H]1[C@H](O[C@H]([C@H]2O[C@@H](n3ccc(=O)[nH]c3=O)[C@H](O)[C@@H]2O)[C@H](NCCCNC(=O)[C@@H](NC(=O)[C@@H](NC(=O)N[C@H](C(=O)O)C(C)C)[C@@H]2CCN=C(N)N2)[C@@H](OC(=O)CCCCCCCCCCCCN(O)C(=N)N)C(C)C)C(=O)O)O[C@H](CN)[C@H]1O", "technique": "WST-1", "IC50": "> 35 µM"}
{"SMILES": "C/C(=N/NC(=O)c1cn(-c2ccccc2)nc1-c1ccccc1)c1c(O)cc(C)oc1=O", "technique": "MTT", "time": "48 h", "IC50": "664 µM"}
